High-throughput results (PubChem BioAssay)
UCH37 DUB inh = inhibitors of human UCH37 deubiquitinase, primary screen, biochemical, Ub-AMC cleavage, fluorescence | purified proteasome/UCH37 | inhibition, % (no concentration beside the values) | 0.33% of 330,000 active | Ubiquitin carboxyl-terminal hydrolase isozyme L5 (Homo sapiens), Q9Y5K5;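 active = mean inhibition over replicate wells above about 20%, limit read from the data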;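 note: 0% = compound-free wells with enzyme and 100% = wells lacking proteasome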
Target sequence (Q9Y5K5 whole entry, looked up): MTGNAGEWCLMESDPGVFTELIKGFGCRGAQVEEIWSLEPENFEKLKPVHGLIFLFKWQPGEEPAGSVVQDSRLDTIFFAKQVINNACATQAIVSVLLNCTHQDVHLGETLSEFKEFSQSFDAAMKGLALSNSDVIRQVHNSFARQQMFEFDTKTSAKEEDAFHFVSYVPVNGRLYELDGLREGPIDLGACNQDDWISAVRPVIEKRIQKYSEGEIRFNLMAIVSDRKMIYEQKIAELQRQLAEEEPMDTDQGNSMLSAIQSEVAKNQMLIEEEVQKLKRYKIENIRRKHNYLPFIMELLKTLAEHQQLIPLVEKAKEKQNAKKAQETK
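assay system = human UCH37 enzyme supplied as purified proteasome complex | amount = proteasome at 0.15 nM in the dispensed enzyme solution | schedule = 30 min compound-proteasome preincubation then 25 min substrate reaction, room temperature | measured by = fluorescence, ex 355 nm, em 460 nm | benchmarks = no-proteasome wells (full inhibition) and compound-free wells (no inhibition)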
Fh CTSL1 inh = Fasciola hepatica cathepsin L1 inhibitors, primary screen, counter-screen for PFM18AAP inhibitor project, biochemical, QFRET, fluorogenic peptide substrate. recombinant F. hepatica cathepsin L1, Z-Leu-Arg-MCA fluorescence. inhibition, % at 5.96 µM. 0.49% of 300,000 active. AID 1906, 2009;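 active = inhibition above the mean of all tested compounds plus 3 SD, set per screening campaign, cut at about 17% in these data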;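 note: 0% = plate median of test compound wells and 100% = 1 µM Z-Phe-Ala-diazomethylketone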
UPR XBP1 act = activators of adaptive XBP1 UPR arm, primary screen, cell-based, CHO-XBP1 luciferase reporter, luminescence, uHTS; IRE1-XBP1 UPR activation; percent of tunicamycin response, DMSO as zero; activation, % at 20 µM; 0.33% of 330,000 active; AID 463104, 2010;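 active = versus positive control, 20 µM dose yields 30% or more activation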;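 note: 100% = tunicamycin at 10 µg/mL and 0% = DMSO only wells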
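Test system: CHO-XBP1 luciferase reporter cells | Buffer or medium: Serum-containing F12 medium, 10% FBS | Schedule: 6 h compound exposure at 37 °C, 5% CO2 | Detection: Steady-Glo luciferase glow luminescence, 10 min after reagent addition | Read-out basis: Activation, % of tunicamycin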
UPR CHOP act = activators of apoptotic CHOP UPR arm, primary screen, cell-based, CHO-CHOP luciferase reporter, luminescence, uHTS; 0.34% of 330,000 active; AID 449763, 2010; activation, % at 10 µM; UPR activation; percent of tunicamycin response over DMSO baseline;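 active = at 10 µM dose, activation of 40% or more, normalized to positive control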;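 note: 100% = tunicamycin at 10 µg/mL and 0% = DMSO alone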
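Assay system: CHO-CHOP cells, stable luciferase reporter of PERK-eIF2a-CHOP signalling / Buffer or medium: F12 plus 10% serum / Compound dosing: one dose, 10 µM in 0.5% DMSO / Times: 6 h compound treatment, 37 °C / Technique: luciferase luminescence / Read-out: % reporter activation, DMSO baseline versus tunicamycin full activation / Benchmarks: tunicamycin and DMSO controls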
CHOP inh = inhibitors of CHOP promoter induction, primary screen, cell-based, unfolded protein response, luciferase reporter; CHO-K1 CHOP-promoter luciferase, tunicamycin-induced, 15-18 h; inhibition, % at 10 µM; 3.8% of 220,000 active;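 active = compounds that reduced the stress-induced luciferase reporter signal by more than about 70% of percent inhibition, limit read from the data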;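 note: 0% = tunicamycin plus vehicle and 100% = wells without tunicamycin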
CHOP confirm = retest of CHOP induction inhibitors, confirmation, cell-based; inhibition, % at 10 µM; CHO-CHOP promoter luciferase reporter, tunicamycin-induced, luminescence; AID 504437, 2011; 45% of 2,100 active; shares compounds with CHOP inh;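 active = mean of three repeat readings of reporter signal inhibition above a set limit, cut at about 70% in these data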;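 note: 0% = tunicamycin plus vehicle and 100% = wells lacking tunicamycin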
Starred values were filed as active, the others as inactive. The entries come from a sample that favours hits as a whole.

Screening O=C1c2cccc3c([N+](=O)[O-])ccc(c23)C(=O)N1Cc1cccnc1 returned UCH37 DUB inh -29.3, CHOP inh 109.5* and CHOP confirm -202.9.
For O=C1CC(c2ccc3c(c2)OCO3)c2cc3c(cc2N1)OCO3 (stereo unspecified) the results were UCH37 DUB inh 0.5, Fh CTSL1 inh 0.9, UPR XBP1 act -4.7, UPR CHOP act 1.8 and CHOP inh 22.6.
Screening CCS(=O)(=O)C1=NN2C(=N)/C(=C\c3ccc(OC(=O)c4ccco4)c(OC)c3)C(=O)N=C2S1 returned Fh CTSL1 inh 0.3, UPR XBP1 act 0.7 and UPR CHOP act -0.3.
Cc1cc(C(=O)NN=Cc2ccco2)n[nH]1 was read as UCH37 DUB inh 5.6.
`CCc1nc2c(cnn2-c2ccc(Cl)cc2)c(=O)n1-c1ccc(OC)cc1` gave UCH37 DUB inh 1.7, Fh CTSL1 inh 3.0, UPR XBP1 act 5.2, UPR CHOP act 1.4, CHOP inh 100.8* and CHOP confirm 87.6*.
For O=C(O)COc1ccc(C=Nn2c(COc3ccccc3)nc3ccccc3c2=O)cc1 the results were UCH37 DUB inh 4.8.
Cc1ccc(S(=O)(=O)N2CCN(CC(=O)NN=Cc3ccc(Br)s3)CC2)cc1 was read as UCH37 DUB inh 6.7.
Screening CN1CCN(CC(=O)N2CCn3c4c(c5cc(C6CCCCC6)ccc53)CCCC42)CC1 (stereo unspecified) returned Fh CTSL1 inh -0.3, UPR XBP1 act 26.2, UPR CHOP act 9.1 and CHOP confirm 131.9*.
Cc1ccccc1-n1c(C)cc(C=NNc2ccc([N+](=O)[O-])cn2)c1C was read as UCH37 DUB inh -3.0.
Cc1ccc(O)c(NC(=O)c2noc3c2CCc2ccccc2-3)c1 was read as UCH37 DUB inh -0.4, Fh CTSL1 inh 2.5, UPR XBP1 act 1.9, UPR CHOP act 7.8, CHOP inh 107.3* and CHOP confirm -96.1.
For CC(C)(C)c1ccc(NC(=O)C(=O)C2C(=O)Nc3ccccc32)cc1 (stereo unspecified) the results were UCH37 DUB inh 2.7, Fh CTSL1 inh -0.5, UPR XBP1 act 3.9, UPR CHOP act 2.6, CHOP inh 101.5* and CHOP confirm 47.5.
For Cc1ccc(/C=C2\SC(=S)N(CCCC(=O)Nc3ccc(O)cc3)C2=O)cc1 the results were UCH37 DUB inh 3.2, Fh CTSL1 inh 1.6, UPR XBP1 act -1.1, UPR CHOP act -7.0, CHOP inh 99.7* and CHOP confirm 113.6*.
`Cc1ccccc1Oc1cc(-n2ncc(Cl)c(Cl)c2=O)ncn1` gave UCH37 DUB inh 5.4, Fh CTSL1 inh 2.6, CHOP inh 108.2* and CHOP confirm 118.7*.
`CCOC(=O)c1[nH]c2ccc(Cl)cc2c1-c1ccccc1` gave UCH37 DUB inh -5.0, Fh CTSL1 inh 3.3, UPR XBP1 act 1.9, UPR CHOP act 8.0, CHOP inh 96.7* and CHOP confirm 119.6*.
Screening CCCC(=NNC(=O)c1ccc(OC)c(OC)c1)c1ccccc1 returned UCH37 DUB inh -0.2.
For CCCCc1c(C)c(C#N)c2[nH]c3ccccc3n2c1=O the results were UCH37 DUB inh -21.6, Fh CTSL1 inh -0.4, UPR XBP1 act -0.4, UPR CHOP act -2.3, CHOP inh 102.9* and CHOP confirm 55.9.
For c1ccc(Nc2ccc3c4c(cccc24)CC3)cc1 the results were UCH37 DUB inh -163.0, Fh CTSL1 inh 6.0, UPR XBP1 act -0.7, UPR CHOP act -2.3, CHOP inh 99.9* and CHOP confirm 48.8.
